# From PubChem BioAssay
# HUVEC prolif 384: inhibitors of HUVEC proliferation, primary screen, cell-based, 384-well; 86,000 compounds, 1.1% hits; viability, % at 10 µM (by protocol); CellTiter-Glo luminescence, 72 h; active compounds read low; AID 648, 2007;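 active = viability at or below 30%; inactive = viability above 30%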;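 also: 100% = median luminescence of DMSO-only cell control wells on each plate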
# Pyk2 oligo antag: antagonists of Pyk2 self-association, primary screen, Q293 cells, FERM NanoBiT luminescence, HTS. Protein-tyrosine kinase 2-beta (Homo sapiens), Q14289. z-score (the deposit names both 25 µM and 10 µM). AID 1347419, 2020. 99,000 compounds, 0.83% hits. active compounds read low;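 active = Z-score of -3 or lower, scaled per plate to the spread of control and sample wells; inactive = z-score above -3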;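 also: negative z-score means lost luminescence so less FERM oligomerization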
# Target sequence (Q14289 whole entry, looked up): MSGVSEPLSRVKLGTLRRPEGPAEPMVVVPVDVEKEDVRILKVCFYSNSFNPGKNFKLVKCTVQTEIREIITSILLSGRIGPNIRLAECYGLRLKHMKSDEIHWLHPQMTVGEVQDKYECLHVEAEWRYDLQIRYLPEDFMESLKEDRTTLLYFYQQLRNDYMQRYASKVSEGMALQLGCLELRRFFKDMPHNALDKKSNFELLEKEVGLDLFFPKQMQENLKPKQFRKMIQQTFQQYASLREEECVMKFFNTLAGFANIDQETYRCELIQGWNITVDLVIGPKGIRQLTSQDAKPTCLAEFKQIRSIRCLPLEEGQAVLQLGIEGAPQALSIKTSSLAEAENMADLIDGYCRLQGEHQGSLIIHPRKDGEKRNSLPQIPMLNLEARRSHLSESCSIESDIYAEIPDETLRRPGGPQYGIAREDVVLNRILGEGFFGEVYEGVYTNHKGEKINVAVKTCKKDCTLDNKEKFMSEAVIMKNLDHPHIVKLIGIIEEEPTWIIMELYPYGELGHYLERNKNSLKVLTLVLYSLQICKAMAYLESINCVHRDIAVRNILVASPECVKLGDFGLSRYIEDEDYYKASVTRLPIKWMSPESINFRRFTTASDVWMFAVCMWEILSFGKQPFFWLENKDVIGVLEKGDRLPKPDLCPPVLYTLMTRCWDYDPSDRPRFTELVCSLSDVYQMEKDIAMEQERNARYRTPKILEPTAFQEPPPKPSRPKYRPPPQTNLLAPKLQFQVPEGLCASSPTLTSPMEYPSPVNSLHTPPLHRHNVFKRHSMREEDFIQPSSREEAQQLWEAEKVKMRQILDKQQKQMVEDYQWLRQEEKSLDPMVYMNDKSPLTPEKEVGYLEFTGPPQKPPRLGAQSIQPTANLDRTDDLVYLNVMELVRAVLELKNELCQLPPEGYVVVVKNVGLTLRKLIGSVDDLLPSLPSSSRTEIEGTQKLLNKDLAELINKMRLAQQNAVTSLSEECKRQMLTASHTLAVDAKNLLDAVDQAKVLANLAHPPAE
# H69AR inhibit: proliferation blockers of H69AR lung cancer cells, primary screen, cell-based, human, 86K library; H69AR lung tumor viability, ATP luminescence, 72 h; active compounds read low; viability, % at 10 µM; 85,000 compounds, 6% hits; AID 598, 2007;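 active = viability at or below 40%; inactive = viability above 40%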;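 also: multidrug resistant small cell line overexpressing MRP-1 efflux transporter; 100% = mean luminescence of untreated control wells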
# Fibroblast inh: antiproliferative effect on LL 47 fibroblasts – human, LL 47 cells, CellTiter-Glo luminescence, primary screen; LL 47 human lung fibroblast viability, ATP luminescence; active compounds read low; viability, % at 10 µM; 85,000 compounds, 1.1% hits;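 active = viability at or below 50% in the single dose screen; inactive = viability above 50%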;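 also: compound exposure lasted 72 h before the ATP readout; 100% = median luminescence of untreated cell-only wells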
#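 Assay system: human lung fibroblast line LL 47, low passage. Input: 1,150 fibroblasts seeded per well. Times: overnight cell rest, 72 h compound treatment at 37 °C. Evaluation: % viability of median cell-only signal. Technique: luminescent ATP detection, CellTiter-Glo. Control set: cell-only wells, no compound.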
# Jurkat viability: cytotoxicity toward Jurkat T cells, primary screen, cytotoxicity control, cell-based, Jurkat E6.1, 60K MLSMR library; Jurkat E6.1 viability, ATP luminescence, 48 h; inhibition, % at 4 µM; 56,000 compounds, 1.2% hits; AID 463, 2006;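 active = inhibition above the mean inhibition of all tested compounds plus 3 SD, cut at about 28% in these data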
# MT1-MMP txn act: MT1-MMP promoter reporter activation – cell-based, luciferase luminescence, primary screen; HT1080 MT1-MMP promoter luciferase reporter, overnight; active compounds read high; activation factor at 10 µM; 86,000 compounds, 0.16% hits; AID 750, 2007;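 active = activation factor of at least 2 for MT1-MMP transcription at 10 µM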
# The depositor's hits bear a star; nt = not tested or not shown. The list is not random: actives were taken first. Their share in the collection is about 5.9%.
SMILES,HUVEC prolif 384,Pyk2 oligo antag,H69AR inhibit,Fibroblast inh,Jurkat viability,MT1-MMP txn act
Cc1cnc(NC(=O)c2cc3c(C)nn(-c4ccccc4)c3s2)s1,64,-0.71,26*,62,nt,1.2
CCCOCCOC(=O)c1[nH]c2c(c1C)C(=O)CC(c1cc(OC)ccc1OC)C2 (centres undefined),45,nt,19*,63,22,1.1
COc1cc(NC(=O)c2cccs2)c(C(=O)OCC(=O)NC(=O)NC(C)(C)C)cc1OC,88,-2.1,98,102,nt,1.5
CC[C@H]1C2=C3C(CC[C@H]4C(OCc5ccc(F)cc5C(F)(F)F)OC[C@](C)([C@@H]34)N(C(=O)OC(C)(C)C)C2)C(COC(C)=O)C1COC(C)=O (some centres undefined),nt,nt,nt,nt,nt,1.2
CC(C)CCN1C(=O)c2ccc(-c3nc4ccccc4c(=O)o3)cc2C1=O,83,-3.3*,80,100,nt,1.1
O=C(Oc1c(Cl)cc(Cl)c2cccnc12)c1cccs1,48,-0.94,27*,61,nt,1.1
COC(=O)[C@@]1(Cc2ccc(OC)cc2)[C@H]2c3cc(C(=O)N(C)C)n(Cc4ccc(O)c(OC)c4)c3C[C@H]2CN1C(=O)c1ccccc1,nt,nt,nt,nt,nt,1.1
CCN(c1ccccc1)S(=O)(=O)c1ccc(N)c(OC)c1,55,0.03,17*,72,nt,0.9
COc1ccccc1C1CC(=O)NC(C)=C1C(=O)OCC1CCCO1 (centres undefined),112,0.01,91,100,8,1.3
CCn1c(NC(=O)c2cccs2)nc2ccccc21,79,-0.2,33*,65,-4,1.4
COc1ccc(Cl)cc1NC(=O)C(C)N1CCN(C/C=C/c2ccccc2)CC1 (centres undefined),67,-0.05,40*,89,nt,1
O=C(NC1CCCCC1)C(c1ccc2ncccc2c1)N(Cc1ccc2c(c1)OCO2)C(=O)c1cccs1 (centres undefined),nt,-3.6*,nt,nt,nt,nt
c1ccc(CCCNc2ncnc3nc[nH]c23)cc1,88,nt,85,93,0,nt
CCN1CCN(C(=O)Nc2ccccc2OC)CC1,77,0.28,84,91,nt,1.2
COc1ccc(C(=O)c2coc3ccc(O)c(CN4CCCC4)c23)cc1,86,nt,67,95,4,1.3
CCOC(=O)SC1=N/C(=C\c2ccc(N(C)C)cc2)C(=O)S1,87,0.92,27*,108,7,1.3
O=C(Cc1ccccc1)N/N=C/c1ccc([N+](=O)[O-])s1,nt,0.7,nt,nt,nt,nt
COc1ccc(Cn2c(SC)nc3ccccc32)cc1[N+](=O)[O-],nt,-0.79,nt,nt,nt,nt
N#CCCSc1nc(N2CCOCC2)c2c(c1C#N)CCCC2,89,-1.3,38*,81,nt,1.1
CCOC(=O)C(=CNc1ccc(C)cc1C)C(=O)OCC,nt,-3.2*,nt,nt,nt,nt
CN1/C(=C\C(=O)COc2ccc3c(c2)OCO3)C(C)(C)c2ccccc21,87,0.13,81,93,8,1.1
COc1ccc(-c2[nH]ncc2-c2cnn(-c3ccccc3)c2)c(O)c1,nt,0.2,nt,nt,nt,nt
CCN(CC)S(=O)(=O)c1ccc2oc(Nc3ccc4c(c3)OCCO4)nc2c1,54,-3.5*,65,95,nt,1.4
O=c1c(-c2cc3ccccc3o2)[n+]([O-])c2ccccc2n1OCc1ccccn1,66,-0.11,36*,94,nt,1.6
CCc1nc2ccccc2c(C(=O)OCC(=O)Nc2ccc(S(=O)(=O)N3CCOCC3)cc2)c1C,77,-4.4*,28*,90,7,1.1
SMILES,HUVEC prolif 384,Pyk2 oligo antag,H69AR inhibit,Fibroblast inh,Jurkat viability,MT1-MMP txn act
CCn1c(=O)cc(SCC(=O)NCC2CCCO2)c2ccccc21 (centres undefined),89,0.69,97,97,5,1.1
CCCc1nc(SCC(=O)Nc2cc(C)on2)c2ccccc2n1,84,0.15,32*,84,0,1.2
CN1CCN(C(=O)CN(c2cc(C(F)(F)F)ccc2Cl)S(C)(=O)=O)CC1,89,0.87,96,94,nt,1.1
COc1cccc(CNC(=O)C2CCN(c3cnccn3)CC2)c1,97,-0.38,104,108,-8,1.1
COc1ccc(S(=O)(=O)Nc2ccccc2C(F)(F)F)cc1,93,-0.53,89,102,1,1
OC(CN1CCN(c2cccc(C(F)(F)F)c2)CC1)c1c[nH]c2ccccc12 (centres undefined),67,1.4,2.6*,58,22,1.3
Clc1ccc(C2CC(c3ccccc3)Nc3ncnn32)cc1 (centres undefined),86,nt,28*,83,7,1.1
O=C(CSc1nc2c(cnn2-c2ccc(F)cc2)c(=O)[nH]1)N1CCCCC1,nt,nt,nt,nt,-5,1.1
CN=C1SC(CC(=O)Nc2sc3c(c2C#N)CCCC3)C(=O)N1C (centres undefined),87,1,21*,98,nt,1.2
O=C(Nc1ccc(Cl)c(Cl)c1)C1CC(=O)N(c2ccc(Br)cc2)C1 (centres undefined),54,-0.93,9.0*,103,nt,1.1
CS(=O)(=O)c1ccc(Sc2nc3ccccc3s2)c([N+](=O)[O-])c1,nt,2,nt,nt,nt,nt
COC(=O)c1cc(Cl)c(NC(=O)c2cc3ccccc3o2)cc1OC,nt,-0.62,nt,nt,nt,nt
Cn1c(=O)c2c(ncn2CC(=O)Nc2ccc(Cl)cc2Cl)n(C)c1=O,100,1.9,94,100,-6,1
N/C(Cc1ccc(Cl)cc1)=N\OC(=O)c1cccc2ccccc12,1.4*,0.23,-0.4*,57,nt,1.1
CCOC(=O)/C(=N\Nc1ccc(OC)cc1)c1csc(Nc2ccccc2)n1,84,-1.2,24*,108,nt,1.4
CC(O)CNc1nc2ccccc2n1-c1ncnc2sc3c(c12)CCC3 (centres undefined),53,0.48,38*,81,-3,1.1
Cc1cc(NC(=O)COC(=O)C(Nc2ccc(C(F)(F)F)cc2Cl)C(C)C)no1 (centres undefined),13*,-2.2,75,92,6,1.1
CCc1c(C)nc2ncnn2c1N1CCC(C(=O)Nc2ccc(C)cc2)CC1,101,0.98,35*,100,14,1.1
Cc1ccc(C(=O)Nc2ncc(Cc3ccc(SC(F)F)cc3)s2)cc1,nt,-0.87,nt,nt,nt,nt
CCOC(=O)C1=C(O)/C(=C\c2cccc(OC)c2)N=C1C,nt,-0.16,nt,nt,nt,nt
C=CCSc1nnc(C)n1-c1ccc(Cl)cc1,92,0.36,98,93,-5,1
C/C=C/COC(=O)c1[nH]c2c(c1C)C(=O)CC(c1ccc(N(C)C)cc1)C2 (centres undefined),79,nt,29*,110,0,1.2
